Test results: ChEMBL document CHEMBL4007396, “New diphenylmethane derivatives as peroxisome proliferator-activated receptor alpha/gamma dual agonists endowed with anti-proliferative effects and mitochondrial activity” (Eur J Med Chem, 2017)

What was measured:
HT-29 [1] = test: Growth inhibition of human HT-29 cells assessed as cell vitality at 5 to 10 uM up to 72 hrs by hemocytometry relative to control; format: functional; set-up: scale not given: the % may be the effect or the level left
Method in brief: (§1)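 Exponentially growing HT-29 colon adenocarcinoma cells (D-MEM, 10% FBS, 37 °C, 5% CO2) exposed to vehicle (DMSO, final <0.1%) or 1, 5 and 10 μM compound in 10% FBS medium for 24, 48 and 72 hs; cells washed, trypsinized and counted by Bürker hemocytometer, three counts per well. Viability relative to vehicle; mean ± SD of three independent experiments in duplicate.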

HT-29 [2] = test: Growth inhibition of human HT-29 cells assessed as cell vitality at 10 uM after 48 hrs by hemocytometry relative to control; format: functional; set-up: scale not given: the % may be the effect or the level left; method in brief: as §1
HT-29 [3] = test: Growth inhibition of human HT-29 cells assessed as cell vitality at 5 uM up to 72 hrs by hemocytometry relative to control; format: functional; set-up: scale not given: the % may be the effect or the level left; method in brief: as §1
[4] = Growth inhibition of HEK293T cells assessed as cell vitality at 10 uM after 48 hrs by hemocytometry relative to control; format: cell-based, HEK-293T; conditions: human, read-out: Activity
Method in brief: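 HEK293T grown in DMEM with 10% FBS, penicillin-streptomycin and L-glutamine, exposed 48 h to 10 μM compound (DMSO under 0.1% final) alongside HT-29. Cells trypsinized and counted on a Bürker hemocytometer, three counts per well; viability relative to vehicle-treated cells; three independent experiments in duplicate, mean ± SD.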

SMILES | Activity (HT-29 [1]) | Activity (HT-29 [2]) [%] | Activity (HT-29 [3]) [%] | viability at 48 h, 10 µM [4] [%]
C[C@@H](Oc1ccc(Cc2ccc(OCc3coc(-c4ccccc4)n3)cc2)cc1)C(=O)O | 40 - 60% |  |  | 
C[C@H](Oc1ccc(Cc2ccc(OCc3coc(-c4ccccc4)n3)cc2)cc1)C(=O)O |  | 40 | 45 | 75
